Measured values: ChEMBL document CHEMBL1125733, “Fluoronaphthyridines and -quinolones as antibacterial agents. 3. Synthesis and structure-activity relationships of new 1-(1,1-dimethyl-2-fluoroethyl), 1-[1-methyl-1-(fluoromethyl)-2-fluoroethyl], and 1-[1,1-(difluoromethyl)-2-fluoroethyl] substituted derivatives” (J Med Chem, 1991)
In brackets after ≈: the same amount, converted by molar mass.

Key:
Staphylococcus aureus [1] = assay: In vitro antibacterial activity (minimum inhibitory concentration, MIC) against Staphylococcus aureus A 9537.; assay type: functional
Streptococcus pneumoniae = assay: In vitro antibacterial activity against Streptococcus pneumoniae A 9585; assay type: functional
Bacteroides fragilis = assay: Compound was tested in vitro for its antibacterial activity (minimum inhibitory concentration) against Bacteroides fragilis A 22862.; assay type: functional; details: A22862
Enterococcus faecalis = assay: In vitro antibacterial activity against Enterococcus faecalis A 9809; assay type: functional
Proteus mirabilis = assay: In vitro antibacterial activity (minimum inhibitory concentration, MIC) against Proteus mirabilis A 9900; assay type: functional
Canis familiaris [2] = assay: Compound was evaluated in vivo in urine sample collected over 24 hours for its concentration after 25 mg/kg peroral administration to dogs.; details: route oral
Pseudomonas aeruginosa [3] = assay: Compound was tested in vitro for its antibacterial activity (minimum inhibitory concentration, MIC) against Pseudomonas aeruginosa A 9843; assay type: functional
Morganella morganii = assay: In vitro antibacterial activity against Morganella morganii A 15153; assay type: functional
Klebsiella pneumoniae = assay: In vitro antibacterial activity against Klebsiella pneumoniae A 9664; assay type: functional
Escherichia coli [4] = assay: Compound was tested for the dose to protect 50% of mice from lethal infection against Escherichia coli A 15119 after peroral administration to OF1-strain of female Swiss mice.; assay type: functional; details: po, read-out: PD50
Summary of the method: (§1)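 Compounds dissolved in sterile water and given orally to female OF1 Swiss mice weighing 18-25 g, five mice per group.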

Serratia marcescens = assay: In vitro antibacterial activity (minimum inhibitory concentration) against Serratia marcescens A 20019.; assay type: functional
Enterobacter cloacae = assay: In vitro antibacterial activity against Enterobacter cloacae A 9656; assay type: functional
Mus musculus [5] = assay: Compound was evaluated in vivo in urine sample collected over 24 hours for its concentration after 40 mg/kg peroral administration to mice; assay type: functional; details: route oral
Summary of the method: (§2)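 Mice were dosed at 40 mg/kg, either orally with a blunt needle and syringe or intramuscularly, with separate groups for each route. Blood was drawn from the orbital sinus at 5, 15, 30, 60, 120 and 180 min. Urine was pooled over 24 h. Drug levels were measured by agar disk diffusion microbioassay with Salmonella enteritidis A9531 as the assay organism.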

Escherichia coli [6] = assay: In vitro antibacterial activity against Escherichia coli A 15119; assay type: functional
[7] = Compound was tested for the dose to protect 50% of mice from lethal infection against Streptococcus pneumoniae after peroral administration to OF1-strain of female Swiss mice.; assay type: functional; details: po, read-out: PD50; summary of the method: as §1
Staphylococcus aureus [8] = assay: In vitro antibacterial activity against Staphylococcus aureus A 24227; assay type: functional
Haemophilus influenzae = assay: In vitro antibacterial activity against Haemophilus influenzae A 21515; assay type: functional
in vivo [9] = details: mouse, po, 40 mg/kg
Mus musculus [10] = species: Mus musculus; details: in vivo, po, 40 mg/kg
Mus musculus [11] = assay: Compound was evaluated in vivo in blood samples from the orbital sinus for its concentration using Area under the time-concentration curve after 40 mg/kg intramuscular administration to mice; assay type: ADME, organism-based; parameters: dose 40 mg/kg, route intramuscular; details: im; summary of the method: as §2
[12] = Compound was evaluated in vivo in blood samples from the orbital sinus for its concentration after an intramuscular administration of 40 mg/kg in mice; assay type: ADME, organism-based; parameters: dose 40 mg/kg, route intramuscular; details: mouse, im; summary of the method: as §2
Pseudomonas aeruginosa [13] = assay: Compound was tested for the dose to protect 50% of mice from lethal infection against Pseudomonas aeruginosa A9843 after peroral administration to OF1-strain of female Swiss mice.; assay type: functional; details: po, read-out: PD50; summary of the method: as §1
Staphylococcus aureus [14] = assay: Compound was tested for the dose to protect 50% of mice from lethal infection against Staphylococcus aureus A 9606 after peroral administration to OF1-strain of female Swiss mice.; assay type: functional; details: po, read-out: PD50; summary of the method: as §1
in vivo [15] = details: mouse, blood, po, 40 mg/kg
in vivo [16] = details: dog, po, 25 mg/kg
Canis familiaris [17] = species: Canis familiaris; details: dog, in vivo, po, 25 mg/kg
Mus musculus [18] = assay: Compound was evaluated in vivo in urine sample collected over 24 hours for its concentration after 40 mg/kg intramuscular administration to mice; assay type: functional; summary of the method: as §2
[19] = Compound was evaluated in vivo in blood samples from the orbital sinus for its half life after 40 mg/kg of intramuscular administration in mice.; assay type: ADME, organism-based; parameters: dose 40 mg/kg, route intramuscular; details: mouse, im
in vivo [20] = details: dog, po, 25 mg/kg; remark: listed apart in the source
[21] = Compound was evaluated in vivo in blood samples from the orbital sinus for its concentration after a intramuscular administration 40 mg/kg in mice; assay type: ADME, organism-based; parameters: dose 40 mg/kg, route intramuscular; details: mouse, im; summary of the method: as §2

SMILES	MIC (Staphylococcus aureus [1]) [µg/mL]	MIC (Streptococcus pneumoniae) [µg/mL]	MIC (Bacteroides fragilis) [µg/mL]	MIC (Enterococcus faecalis) [µg/mL]	MIC (Proteus mirabilis) [µg/mL]	UR (Canis familiaris [2]) [%]	MIC (Pseudomonas aeruginosa [3]) [µg/mL]	MIC (Morganella morganii) [µg/mL]	MIC (Klebsiella pneumoniae) [µg/mL]	ED50 (Escherichia coli [4]) [mg/kg]	MIC (Serratia marcescens) [µg/mL]	MIC (Enterobacter cloacae) [µg/mL]	UR (Mus musculus [5]) [%]	MIC (Escherichia coli [6]) [µg/mL]	ED50 [7] [mg/kg]	MIC (Staphylococcus aureus [8]) [µg/mL]	MIC (Haemophilus influenzae) [µg/mL]	S [µg/mL]	AUC (Mus musculus [10]) [ng·h/mL]	AUC (Mus musculus [11]) [ng·h/mL]	further results
CC(C)(C)n1cc(C(=O)O)c(=O)c2cc(F)c(N3CC[C@H](N)C3)nc21	0.004 (≈ 0.0115 µM)	0.008 (≈ 0.023 µM)	1 (≈ 2.87 µM)	0.06 (≈ 0.172 µM)	0.13 (≈ 0.373 µM)	9	0.25 (≈ 0.718 µM)	0.13 (≈ 0.373 µM)	0.03 (≈ 0.0861 µM)	1.2	0.25 (≈ 0.718 µM)	0.03 (≈ 0.0861 µM)	10	0.016 (≈ 0.0459 µM)	> 25	0.002 (≈ 0.00574 µM)	–	–	–	–	–
CC(C)(C)n1cc(C(=O)O)c(=O)c2cc(F)c(N3CCNCC3)nc21	0.06 (≈ 0.172 µM)	1 (≈ 2.87 µM)	8 (≈ 23 µM)	1 (≈ 2.87 µM)	0.13 (≈ 0.373 µM)	–	0.5 (≈ 1.44 µM)	0.06 (≈ 0.172 µM)	0.03 (≈ 0.0861 µM)	–	0.06 (≈ 0.172 µM)	0.06 (≈ 0.172 µM)	–	0.016 (≈ 0.0459 µM)	–	0.25 (≈ 0.718 µM)	0.016 (≈ 0.0459 µM)	820	–	–	–
CC(C)(CF)n1cc(C(=O)O)c(=O)c2cc(F)c(N3CCNCC3)nc21.Cl	0.25	0.5	16	2	0.25	–	1	0.13	0.25	–	0.25	0.25	–	0.13	–	0.5	0.13	1600	–	–	–
CC(C)(CF)n1cc(C(=O)O)c(=O)c2cc(F)c(N3CC4C[C@@H]3CN4)nc21.Cl	0.25	0.5	8	2	0.5	–	0.5	0.25	0.25	2.4	0.25	0.13	–	0.06	57.4	2	0.13	200	7000	20000	Cmax (in vivo [9]; blood): 4000 ng/mL; Cmax [12]: 8000 ng/mL; ED50 (Pseudomonas aeruginosa [13]): 4.9 mg/kg; ED50 (Staphylococcus aureus [14]): 25 mg/kg
Cl.O=C(O)c1cn(C(CF)(CF)CF)c2nc(N3CC4C[C@@H]3CN4)c(F)cc2c1=O	4	32	125	32	1	–	4	0.25	0.5	–	1	0.25	–	0.25	–	4	0.06	240	–	–	–
CC(C)(C)n1cc(C(=O)O)c(=O)c2cc(F)c(N3C[C@H]4C[C@@H]3CN4)nc21	0.03 (≈ 0.0832 µM)	0.13 (≈ 0.361 µM)	4 (≈ 11.1 µM)	0.5 (≈ 1.39 µM)	0.06 (≈ 0.166 µM)	20	0.25 (≈ 0.694 µM)	0.06 (≈ 0.166 µM)	0.016 (≈ 0.0444 µM)	1.8	0.06 (≈ 0.166 µM)	0.016 (≈ 0.0444 µM)	34	0.008 (≈ 0.0222 µM)	29.7	0.03 (≈ 0.0832 µM)	0.03 (≈ 0.0832 µM)	80	14000	25000	half-life (in vivo [15]): 1.6 h; Cmax (in vivo [9]; blood): 10000 ng/mL; Cmax (in vivo [16]): 5600 ng/mL; Cmax [12]: 13000 ng/mL; AUC (Canis familiaris [17]): 55000 ng·h/mL; ED50 (Pseudomonas aeruginosa [13]): 4.7 mg/kg; ED50 (Staphylococcus aureus [14]): 1.6 mg/kg; UR (Mus musculus [18]): 39%; half-life [19]: 1.58 h; half-life (in vivo [20]): 4.5 h
O=C(O)c1cn(C2CC2)c2cc(N3CCNCC3)c(F)cc2c1=O [CIPROFLOXACIN]	0.06 (≈ 0.181 µM)	0.25 (≈ 0.754 µM)	4 (≈ 12.1 µM)	0.5 (≈ 1.51 µM)	0.008 (≈ 0.0241 µM)	17	–	–	0.06 (≈ 0.181 µM)	0.4	0.03 (≈ 0.0905 µM)	–	30	–	> 69	0.13 (≈ 0.392 µM)	0.03 (≈ 0.0905 µM)	–	7000	21000	Cmax (in vivo [9]; in vivo): 6000 ng/mL; Cmax (in vivo [16]): 3000 ng/mL; Cmax [12]: 15000 ng/mL; ED50 (Pseudomonas aeruginosa [13]): 2.6 mg/kg; ED50 (Staphylococcus aureus [14]): 31 mg/kg; UR (Mus musculus [18]): 46%
CN1CCN(c2c(F)cc3c(=O)c(C(=O)O)cn(CCF)c3c2F)CC1 [FLEROXACIN]	0.06 (≈ 0.162 µM)	2 (≈ 5.42 µM)	1 (≈ 2.71 µM)	8 (≈ 21.7 µM)	0.06 (≈ 0.162 µM)	–	2 (≈ 5.42 µM)	0.03 (≈ 0.0812 µM)	0.13 (≈ 0.352 µM)	–	0.13 (≈ 0.352 µM)	0.13 (≈ 0.352 µM)	51	0.03 (≈ 0.0812 µM)	–	0.25 (≈ 0.677 µM)	0.13 (≈ 0.352 µM)	–	23000	32000	half-life (in vivo [15]): 0.967 h; Cmax (in vivo [9]; blood): 12000 ng/mL; UR (Mus musculus [18]): 64%; half-life [19]: 1.02 h; Cmax [21]: 20000 ng/mL
